Source: PubChem BioAssay
Sampled rows, rich in hits. Any-hit rate of the full collection: about 4.2%.
Fh CTSL1 inh: Fasciola hepatica cathepsin L1 inhibitors, primary screen, counter-screen for PFM18AAP inhibitor project, biochemical, QFRET, fluorogenic peptide substrate | actives 0.49% (n = 300,000) | recombinant F. hepatica cathepsin L1, Z-Leu-Arg-MCA fluorescence | AID 1906, 2009 | inhibition, % at 5.96 µM;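 active means inhibition above the mean of all tested compounds plus 3 SD, set per screening campaign, cut at about 17% in these data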;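 further: 0% = plate median of test compound wells and 100% = 1 µM Z-Phe-Ala-diazomethylketone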
AHR activator: AHR activators, primary screen, cell-based, luminescence, luciferase reporter, human; AHR-responsive luciferase reporter cells; activation, % at 5 µM; actives 2.5% (n = 320,000); AID 2796, 2010; in the data active means activation above about 47%;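 further: 0% = vehicle wells and 100% = reference agonist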
M18AAP inhibitor: PfM18AAP inhibitors, malaria aminopeptidase, primary screen, biochemical, QFRET, recombinant enzyme; H-Glu-NHMec fluorogenic cleavage; inhibition, % at 7.35 µM; actives 1.2% (n = 290,000);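 active means inhibition above the campaign mean inhibition over all tested compounds plus 3 SD, cut at about 28% in these data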;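 further: 0% = plate median of test compound wells and 100% = 2 mM ZnCl2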
GAA850 FXN act: FXN promoter activators, primary screen, cell-based, luciferase luminescence, HEK293 lucGAA850; activation, % at 6 µM; HEK293 lucGAA850 FXN promoter luciferase reporter, 24 h; percent of 10 µM SAHA response; actives 0.56% (n = 360,000);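 active means activation above the average of all compounds screened plus 3 SD, cutoff fixed separately per campaign, cut at about 7.5% in these data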;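 further: 0% = DMSO wells and 100% = 10 µM SAHA wells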
HDAC3 inhib: HDAC3 deacetylase inhibitors, primary screen, biochemical, fluorescence, cell-free homogeneous; actives 0.15% (n = 320,000); recombinant HDAC3, fluorogenic peptide/trypsin coupled; inhibition, % at 8.3 µM; in the data active means inhibition above about 26%, passing the limit was not always enough; inconclusive means no clear call, values can overlap the other calls
Target sequence (O15379 whole entry, looked up): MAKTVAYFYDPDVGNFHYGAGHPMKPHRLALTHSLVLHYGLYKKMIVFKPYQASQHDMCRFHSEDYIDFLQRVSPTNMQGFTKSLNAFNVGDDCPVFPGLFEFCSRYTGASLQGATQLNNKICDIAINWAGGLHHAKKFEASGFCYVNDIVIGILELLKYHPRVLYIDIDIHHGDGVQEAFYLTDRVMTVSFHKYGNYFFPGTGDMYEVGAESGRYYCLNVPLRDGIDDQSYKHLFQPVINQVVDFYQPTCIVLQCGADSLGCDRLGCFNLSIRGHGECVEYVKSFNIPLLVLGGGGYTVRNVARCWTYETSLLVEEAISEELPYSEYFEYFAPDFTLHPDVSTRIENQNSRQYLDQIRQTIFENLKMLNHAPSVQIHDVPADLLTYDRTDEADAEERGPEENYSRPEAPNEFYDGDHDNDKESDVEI
SENP1 inh: human SENP1 catalytic domain inhibitors, primary screen, biochemical, FRET, uHTS; inhibition, % at 10 µM; recombinant SENP1 catalytic domain, CyPet-SUMO1-YPet FRET cleavage; Sentrin-specific protease 1 (Homo sapiens), Q9P0U3; actives 0.21% (n = 360,000);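 active means inhibition at least 30% at 10 µM, raw YFP signal under a set limit, fluorescence ratio 0.5 to 1.5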;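 further: 0% = enzyme with DMSO and 100% = no enzyme wells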
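Material: hSENP1 catalytic domain, recombinant; medium: Tris pH 8 with BME, BSA, NP40 and catalase; compound: single concentration of 10 µM compound, 0.5% DMSO final; technique: FRET read of cyan and yellow fluorescence; timing: 50 min enzyme reaction, room temperature, light-protected; reagent: SFCypet-SUMO1-SFYpet substrate at 25 nM; control set: no-enzyme low, enzyme-DMSO high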
* = called active by the depositor.

For C/C(=N\NC(=O)C1CC1c1ccccc1)c1ccc(C)s1 (stereo unspecified) the results were Fh CTSL1 inh 2, AHR activator 75*, M18AAP inhibitor -4, GAA850 FXN act 1, HDAC3 inhib 6 and SENP1 inh 2.
For CC(=O)c1cccc(NC(=S)NCCC2=CCCCC2)c1 the results were Fh CTSL1 inh 1, AHR activator 4, M18AAP inhibitor -1, GAA850 FXN act 2, HDAC3 inhib -1 and SENP1 inh 2.
Screening Cc1[nH]n(C2=NCCS2)c(=O)c1N=Nc1ccccc1 returned Fh CTSL1 inh 1, AHR activator 6, M18AAP inhibitor -1, GAA850 FXN act 0, HDAC3 inhib 60* and SENP1 inh 2.
O=C(c1cnc2nc3ccccc3n2c1)c1cc(F)ccc1O was read as Fh CTSL1 inh 0, AHR activator 28, M18AAP inhibitor 0, GAA850 FXN act 4, HDAC3 inhib -8 and SENP1 inh -36.
Cc1ccc2oc(-c3cccc(NC(=O)C4CCCO4)c3)nc2c1 (stereo unspecified) was read as Fh CTSL1 inh 2, AHR activator 72*, M18AAP inhibitor -2, GAA850 FXN act 3, HDAC3 inhib -19 and SENP1 inh 1.
For Cc1ccc(N/C=C(\C#N)c2ccc(OCCCF)cc2)cc1 the results were Fh CTSL1 inh 4, AHR activator 53*, M18AAP inhibitor -5, GAA850 FXN act 1, HDAC3 inhib -1 and SENP1 inh 1.
Screening CC(=O)Nc1ccc(NC(=O)N2CCCCC2)cc1 returned Fh CTSL1 inh 20*, AHR activator -1, M18AAP inhibitor 6, GAA850 FXN act -1, HDAC3 inhib 1 and SENP1 inh -4.
For CCOC(=O)[C@]12CCCC=C1N(CCC1=CCCCC1)C(=O)[C@H](CC(=O)NCc1cccc3ccccc13)C2 the results were SENP1 inh -2.
For CN(C)c1ccc(NC(=O)CCn2c(=S)oc3ccccc32)cc1 the results were Fh CTSL1 inh 8, AHR activator 59*, M18AAP inhibitor 6, GAA850 FXN act 4, HDAC3 inhib -7 and SENP1 inh 3.
Screening COCCn1c(C)cc(C(=O)CN2C(=O)C(=O)N(CCC3=CCCCC3)C2=O)c1C returned GAA850 FXN act -1 and SENP1 inh 0.
For COc1ccc(C2C=C(c3ccc(Br)s3)Nc3ncnn32)cc1OC (stereo unspecified) the results were Fh CTSL1 inh -2, AHR activator 20, M18AAP inhibitor 36* and HDAC3 inhib 2.
Screening Cc1nc(=S)n(-c2ccccc2)[nH]1 returned Fh CTSL1 inh -1, AHR activator 7, M18AAP inhibitor 3, GAA850 FXN act 3, HDAC3 inhib 8 and SENP1 inh 1.
`COc1ccc(Cl)cc1NC(=O)CN(C)C(=O)CN1C(=O)NC(C)(c2ccc3ccccc3c2)C1=O` (stereo unspecified) gave GAA850 FXN act 1 and SENP1 inh 3.
For O=C1c2ccccc2-c2onc3c(N4CCN(CCO)CC4)cc(N4CCN(C(=O)c5ccco5)CC4)c1c23 the results were Fh CTSL1 inh 1, AHR activator 6, M18AAP inhibitor 22, GAA850 FXN act -2, HDAC3 inhib 3 and SENP1 inh 32*.
For Cc1ccc(S(=O)(=O)N2CCOC23CCN(C(=O)c2ccccc2Br)CC3)cc1 the results were Fh CTSL1 inh -5, AHR activator 0, M18AAP inhibitor -1, GAA850 FXN act 2, HDAC3 inhib 2 and SENP1 inh 1.
S=c1[nH]nc(C2COc3ccccc3O2)o1 (stereo unspecified) was read as Fh CTSL1 inh 3, AHR activator 0, M18AAP inhibitor 8, GAA850 FXN act 0, HDAC3 inhib 0 and SENP1 inh 1.
For Cc1c(Cl)cccc1NC(=O)CN(C1CCCCC1)S(C)(=O)=O the results were Fh CTSL1 inh -1, AHR activator -2, M18AAP inhibitor -7, GAA850 FXN act 3, HDAC3 inhib 9 and SENP1 inh 1.
